According to ChEMBL document CHEMBL4689842, “EUbOPEN Chemogenomics Library wave 1” (2021):
Values joined by “and” are separate entries in the source; they are usually repeats but may differ in a detail not shown here. Identical values can stand only once.

Experiments:
Assay type in all cases: toxicity, cell-based
[1] = test system: HEK-293T; experiment: Incucyte cell viability with HEK293T; settings: human, 10 µM, compound concentration 10 uM; further: filed as whole numbers so only -1 and 0 and 1 occur
[2] = test system: U2OS; experiment: Multiplex assay against U2OS; settings: human, 10 µM, compound concentration 10 uM
How it was run: (§1)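 Compound was added to live cells that had been stained at seeding with Hoechst33342, BioTracker Green Microtubule Cytoskeleton Dye, MitoTracker Red and Annexin V Alexa Fluor 680, and imaging followed on a CQ1 microscope at 37°C and 5% CO2. CellPathfinder machine-learning gating divided cells into Hoechst high-intensity objects or normal cells, normal cells into healthy, pyknosed or fragmented nuclei, and pyknosed cells into mitotic or apoptotic. Tubulin, mitochondrial-mass and membrane-permeability phenotypes are per cents of healthy-nucleus cells.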

[3] = test system: Fibroblast; experiment: Incucyte cell viability with human fibroblast; settings: 10 µM, compound concentration 10 uM; further: filed as whole numbers so only -1 and 0 and 1 occur
[4] = test system: Fibroblast; experiment: Multiplex assay against human fibroblast; settings: 10 µM, compound concentration 10 uM; how it was run: as §1
[5] = test system: U2OS; experiment: Incucyte cell viability with U2OS; settings: human, 10 µM, compound concentration 10 uM; further: filed as whole numbers so only -1 and 0 and 1 occur
[6] = test system: HEK-293T; experiment: Multiplex assay against HEK293T; settings: human, 10 µM, compound concentration 10 uM; how it was run: as §1;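 on Population Tubulin-Different-Phenotype (%): share of the cells with healthy nuclei that show this phenotype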
[7] = 0 h, replicate number 2, timepoint 0 hours
[8] = 24 h, replicate number 2, timepoint 24 hours
[9] = 6 h, replicate number 1, timepoint 6 hours
[10] = 12 h, replicate number 1, timepoint 12 hours
[11] = 12 h, replicate number 2, timepoint 12 hours
[12] = 18 h, replicate number 1, timepoint 18 hours
[13] = 18 h, replicate number 2, timepoint 18 hours
[14] = 24 h, replicate number 1, timepoint 24 hours

## Cc1c(Oc2ccc(F)cc2)c(OC(C)C)nn1-c1ccc(C2CC2)cn1 [IPP/CNRS-A019]
[1]; 0 h, replicate number 1, timepoint 0 hours
  Growth Rate: 0
[1]; [7]
  Growth Rate: 1
[1]; [8]
  Growth Rate: 1
[2]; 12 h, replicate 1
  Population Apoptotic (%): 23% and 20%
  Population Fragmented Nuclei (%): 3%
  Population Healthy Nuclei (%): 88%
  Population Hoechst High Intensity Objects (%): 2% and 3%
  Population Membrane Permeable-Phenotype (%): 12% and 11%
  Population Mitochondria Different-Phenotype (%): 11% and 23%
  Population Mitotic Cells (%): 76% and 80%
  Population Normal (%): 97% and 96%
  Population Pyknosed Nuclei (%): 7% and 6%
  Population Tubulin-Different-Phenotype (%): 14% and 25%
  Total Cell Count: 250 and 141
[2]; 12 h, replicate 2
  Population Apoptotic (%): 50% and 33%
  Population Fragmented Nuclei (%): 5% and 8%
  Population Healthy Nuclei (%): 90% and 87%
  Population Hoechst High Intensity Objects (%): 11% and 13%
  Population Membrane Permeable-Phenotype (%): 15% and 7%
  Population Mitochondria Different-Phenotype (%): 21% and 25%
  Population Mitotic Cells (%): 50% and 66%
  Population Normal (%): 88% and 86%
  Population Pyknosed Nuclei (%): 4%
  Population Tubulin-Different-Phenotype (%): 19% and 24%
  Total Cell Count: 152 and 113
[2]; 24 h, replicate 1
  Population Apoptotic (%): 42% and 34%
  Population Fragmented Nuclei (%): 2% and 3%
  Population Healthy Nuclei (%): 93% and 90%
  Population Hoechst High Intensity Objects (%): 2% and 1%
  Population Membrane Permeable-Phenotype (%): 8% and 7%
  Population Mitochondria Different-Phenotype (%): 9%
  Population Mitotic Cells (%): 57% and 65%
  Population Normal (%): 97% and 98%
  Population Pyknosed Nuclei (%): 5%
  Population Tubulin-Different-Phenotype (%): 25% and 18%
  Total Cell Count: 149 and 352
[2]; 24 h, replicate 2
  Population Fragmented Nuclei (%): 8% and 7%
  Population Healthy Nuclei (%): 87% and 85%
  Population Hoechst High Intensity Objects (%): 4% and 5%
  Population Membrane Permeable-Phenotype (%): 15% and 9%
  Population Mitochondria Different-Phenotype (%): 24% and 37%
  Population Normal (%): 95% and 94%
  Population Pyknosed Nuclei (%): 4% and 6%
  Population Tubulin-Different-Phenotype (%): 16% and 24%
  Total Cell Count: 184 and 121
[3]; [7]
  Growth Rate: 0
[3]; [9]
  Growth Rate: 0
[3]; [10]
  Growth Rate: 0
[3]; [11]
  Growth Rate: 1
[3]; [12]
  Growth Rate: 0
[3]; [13]
  Growth Rate: 1
[3]; [14]
  Growth Rate: 0
[3]; [8]
  Growth Rate: 1
[4]; 12 h, replicate 1
  Population Apoptotic (%): 78% and 77%
  Population Fragmented Nuclei (%): 26% and 22%
  Population Healthy Nuclei (%): 58% and 60%
  Population Hoechst High Intensity Objects (%): 12% and 13%
  Population Membrane Permeable-Phenotype (%): 5%
  Population Mitochondria Different-Phenotype (%): 3% and 6%
  Population Mitotic Cells (%): 21% and 22%
  Population Normal (%): 87% and 86%
  Population Pyknosed Nuclei (%): 15% and 18%
  Population Tubulin-Different-Phenotype (%): 9% and 4%
  Total Cell Count: 308 and 230
[4]; 12 h, replicate 2
  Population Fragmented Nuclei (%): 33% and 67%
  Population Healthy Nuclei (%): 49% and 28%
  Population Hoechst High Intensity Objects (%): 38% and 40%
  Population Mitochondria Different-Phenotype (%): 19% and 42%
  Population Normal (%): 61% and 59%
  Total Cell Count: 103 and 83
[4]; 24 h, replicate 1
  Population Apoptotic (%): 69% and 48%
  Population Fragmented Nuclei (%): 22% and 21%
  Population Healthy Nuclei (%): 62% and 63%
  Population Hoechst High Intensity Objects (%): 16% and 19%
  Population Membrane Permeable-Phenotype (%): 5% and 4%
  Population Mitochondria Different-Phenotype (%): 7%
  Population Mitotic Cells (%): 30% and 51%
  Population Normal (%): 83% and 80%
  Population Pyknosed Nuclei (%): 14% and 15%
  Population Tubulin-Different-Phenotype (%): 9% and 4%
  Total Cell Count: 321 and 238
[4]; 24 h, replicate 2
  Population Fragmented Nuclei (%): 44% and 63%
  Population Healthy Nuclei (%): 46% and 34%
  Population Hoechst High Intensity Objects (%): 38%
  Population Membrane Permeable-Phenotype (%): 10% and 0%
  Population Normal (%): 61%
  Total Cell Count: 103 and 84
[5]; [7]
  Growth Rate: 0
[5]; [9]
  Growth Rate: 1
[5]; 6 h, replicate number 2, timepoint 6 hours
  Growth Rate: 0
[5]; [10]
  Growth Rate: 1
[5]; [11]
  Growth Rate: 0
[5]; [12]
  Growth Rate: 1
[5]; [13]
  Growth Rate: 0
[5]; [14]
  Growth Rate: 1
[5]; [8]
  Growth Rate: 0
[6]; 12 h, replicate 1
  Population Apoptotic (%): 12% and 19%
  Population Fragmented Nuclei (%): 13% and 11%
  Population Healthy Nuclei (%): 69% and 68%
  Population Hoechst High Intensity Objects (%): 8% and 10%
  Population Membrane Permeable-Phenotype (%): 5% and 3%
  Population Mitochondria Different-Phenotype (%): 7% and 5%
  Population Mitotic Cells (%): 87% and 80%
  Population Normal (%): 91% and 89%
  Population Pyknosed Nuclei (%): 17% and 19%
  Population Tubulin-Different-Phenotype (%): 7% and 3%
  Total Cell Count: 607 and 515
[6]; 12 h, replicate 2
  Population Apoptotic (%): 15% and 18%
  Population Fragmented Nuclei (%): 7% and 9%
  Population Healthy Nuclei (%): 89% and 86%
  Population Hoechst High Intensity Objects (%): 2% and 1%
  Population Membrane Permeable-Phenotype (%): 4% and 1%
  Population Mitochondria Different-Phenotype (%): 17%
  Population Mitotic Cells (%): 84% and 81%
  Population Normal (%): 97% and 98%
  Population Pyknosed Nuclei (%): 2% and 3%
  Total Cell Count: 1658 and 1670
[6]; 24 h, replicate 1
  Population Apoptotic (%): 28% and 16%
  Population Fragmented Nuclei (%): 12% and 14%
  Population Healthy Nuclei (%): 77%
  Population Hoechst High Intensity Objects (%): 6%
  Population Membrane Permeable-Phenotype (%): 10%
  Population Mitochondria Different-Phenotype (%): 4% and 8%
  Population Mitotic Cells (%): 71% and 83%
  Population Normal (%): 93%
  Population Pyknosed Nuclei (%): 10% and 7%
  Population Tubulin-Different-Phenotype (%): 6% and 9%
  Total Cell Count: 595 and 667
[6]; 24 h, replicate 2
  Population Apoptotic (%): 9% and 6%
  Population Fragmented Nuclei (%): 19% and 8%
  Population Healthy Nuclei (%): 78% and 89%
  Population Hoechst High Intensity Objects (%): 2%
  Population Membrane Permeable-Phenotype (%): 2%
  Population Mitotic Cells (%): 90% and 93%
  Population Normal (%): 97%
  Population Pyknosed Nuclei (%): 2% and 1%
  Population Tubulin-Different-Phenotype (%): 20%
  Total Cell Count: 2108 and 1925
